# Assay results taken from ChEMBL document CHEMBL1649209, “Improved murine model of malaria using Plasmodium falciparum competent strains and non-myelodepleted NOD-scid IL2Rgammanull mice engrafted with human erythrocytes” (2009).
# Calls of active or inactive are those of the source. The calls are words filed in the database; no cut-off is given here.
# What was measured:
# [1] = system: Plasmodium falciparum; assay: Antimalarial activity against Plasmodium falciparum PfV1S0176/N10 infected in immunodeficient HM-IL2Rgamma null mouse after 7 days; format: functional
# [2] = system: Plasmodium falciparum; assay: Antimalarial activity against Plasmodium falciparum Pf3D70087/N9 infected in immunodeficient HM-IL2Rgamma null mouse after 7 days; format: functional
# Outline: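 Four-day test in female NOD-scid IL2Rγnull mice engrafted by daily i.p. injections of human erythrocytes. Mice were infected i.v. with 20 × 10^6 Pf3D70087/N9-infected hE, then randomized 3 days later (3/group) and dosed orally once daily for 4 days. Day-7 parasitemia was measured by SYTO-16/TER-119 flow cytometry relative to vehicle. ED90 came from a sigmoid dose-response fit.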
# [3] = system: Plasmodium falciparum; assay: Antimalarial activity against Plasmodium falciparum Pf3D70087/N9 infected in immunodeficient HM-beta2 m null mouse after 7 days; format: functional
# [4] = system: Plasmodium falciparum; assay: Antimalarial activity against Plasmodium falciparum Pf3D70087/N9 infected in immunodeficient HM-IL2Rgamma null mouse assessed as decreased parasitemia at 50 mg/kg, po for 4 days after 28 days; format: functional, organism-based; set-up: dose 50 mg/kg
# Outline: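 Engrafted NOD-scid IL2Rγnull mice each carried about […] Pf3D70087/N9-infected hE. They were dosed orally at 50 mg/kg once daily for four consecutive days. Peripheral blood was checked for parasites up to at least 28 days after treatment ended.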
smiles,measurement,setting,value
Cc1[nH]c(CO)c(-c2ccc(Oc3ccc(OC(F)(F)F)cc3)cc2)c(=O)c1Cl,ED90,[1],<1 mg/kg
same,ED90,[2],0.6 mg/kg
same,ED90,[3],0.6 mg/kg
C[C@H]1[C@H](OC(=O)CCC(=O)O)O[C@@H]2O[C@@]3(C)CC[C@H]4[C@H](C)CC[C@@H]1[C@@]24OO3 [ARTESUNATE],ED90,[1],<20 mg/kg
same,ED90,[2],12.9 mg/kg
same,ED90,[3],12.7 mg/kg
CCN(CC)CCCC(C)Nc1ccnc2cc(Cl)ccc12 (stereo not drawn) [CHLOROQUINE],ED90,[1],>50 mg/kg
same,ED90,[2],4.9 mg/kg
same,ED90,[3],4.4 mg/kg
same,Activity,[4],Active
CCc1nc(N)nc(N)c1-c1ccc(Cl)cc1 [PYRIMETHAMINE],ED90,[1],>50 mg/kg
same,ED90,[2],0.5 mg/kg
same,ED90,[3],0.9 mg/kg
